Data from ChEMBL document CHEMBL1629465, “Efficient synthesis of novel 1,2,4-triazole fused acyclic and 21-28 membered macrocyclic and/or lariat macrocyclic oxaazathia crown compounds with potential antimicrobial activity” (2010).

What was measured:
Type in all cases: functional
Conditions in all cases: read-out: DIZ
Aspergillus fumigatus [1] = assay: Antimicrobial activity against Aspergillus fumigatus RCMB 002008 at 1 mg/ml by agar diffusion technique
How it was run: (§1)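 Agar well diffusion. Test compounds and reference standard drugs were diluted to 5.0, 2.5 and 1.0 mg/mL and applied to 0.6 cm wells. Inhibition zone beyond the control was scored as 0 (no inhibition), + (0.1–0.5 cm), ++ (0.6–1.0 cm) or +++ (1.0–1.5 cm).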

Aspergillus fumigatus [2] = assay: Antimicrobial activity against Aspergillus fumigatus RCMB 002008 at 2.5 mg/ml by agar diffusion technique; how it was run: as §1
Aspergillus fumigatus [3] = assay: Antimicrobial activity against Aspergillus fumigatus RCMB 002008 at 5 mg/ml by agar diffusion technique; how it was run: as §1
Penicillium italicum [4] = assay: Antimicrobial activity against Penicillium italicum RCMB 001018 at 1 mg/ml by agar diffusion technique; how it was run: as §1
Penicillium italicum [5] = assay: Antimicrobial activity against Penicillium italicum RCMB 001018 at 2.5 mg/ml by agar diffusion technique; how it was run: as §1
Penicillium italicum [6] = assay: Antimicrobial activity against Penicillium italicum RCMB 001018 at 5 mg/ml by agar diffusion technique; how it was run: as §1
[7] = tested on: Syncephalastrum racemosum; assay: Antimicrobial activity against Syncephalastrum racemosum RCMB 016001 at 1 mg/ml by agar diffusion technique; how it was run: as §1
[8] = tested on: Syncephalastrum racemosum; assay: Antimicrobial activity against Syncephalastrum racemosum RCMB 016001 at 2.5 mg/ml by agar diffusion technique; how it was run: as §1
[9] = tested on: Syncephalastrum racemosum; assay: Antimicrobial activity against Syncephalastrum racemosum RCMB 016001 at 5 mg/ml by agar diffusion technique; how it was run: as §1
Candida albicans [10] = assay: Antimicrobial activity against Candida albicans RCMB 005003 at 1 mg/ml by agar diffusion technique; how it was run: as §1
Candida albicans [11] = assay: Antimicrobial activity against Candida albicans RCMB 005003 at 2.5 mg/ml by agar diffusion technique; how it was run: as §1
Candida albicans [12] = assay: Antimicrobial activity against Candida albicans RCMB 005003 at 5 mg/ml by agar diffusion technique; how it was run: as §1
Staphylococcus aureus [13] = assay: Antimicrobial activity against Staphylococcus aureus RCMB 106001 at 1 mg/ml by agar diffusion technique; how it was run: as §1
Staphylococcus aureus [14] = assay: Antimicrobial activity against Staphylococcus aureus RCMB 106001 at 2.5 mg/ml by agar diffusion technique; how it was run: as §1
Staphylococcus aureus [15] = assay: Antimicrobial activity against Staphylococcus aureus RCMB 106001 at 5 mg/ml by agar diffusion technique; how it was run: as §1
Pseudomonas aeruginosa [16] = assay: Antimicrobial activity against Pseudomonas aeruginosa RCMB 102002 at 1 mg/ml by agar diffusion technique; how it was run: as §1
Pseudomonas aeruginosa [17] = assay: Antimicrobial activity against Pseudomonas aeruginosa RCMB 102002 at 2.5 mg/ml by agar diffusion technique; how it was run: as §1
Pseudomonas aeruginosa [18] = assay: Antimicrobial activity against Pseudomonas aeruginosa RCMB 102002 at 5 mg/ml by agar diffusion technique; how it was run: as §1
Bacillus subtilis [19] = assay: Antimicrobial activity against Bacillus subtilis RCMB 101001 at 1 mg/ml by agar diffusion technique; how it was run: as §1
Bacillus subtilis [20] = assay: Antimicrobial activity against Bacillus subtilis RCMB 101001 at 2.5 mg/ml by agar diffusion technique; how it was run: as §1
Bacillus subtilis [21] = assay: Antimicrobial activity against Bacillus subtilis RCMB 101001 at 5 mg/ml by agar diffusion technique; how it was run: as §1
Escherichia coli [22] = assay: Antimicrobial activity against Escherichia coli RCMB 103001 at 1 mg/ml by agar diffusion technique; how it was run: as §1
Escherichia coli [23] = assay: Antimicrobial activity against Escherichia coli RCMB 103001 at 2.5 mg/ml by agar diffusion technique; how it was run: as §1
Escherichia coli [24] = assay: Antimicrobial activity against Escherichia coli RCMB 103001 at 5 mg/ml by agar diffusion technique; how it was run: as §1

Row | Structure (SMILES) | zone of inhibition at 1000 µg/mL (Aspergillus fumigatus [1]) [mm] | zone of inhibition at 2500 µg/mL (Aspergillus fumigatus [2]) [mm] | zone of inhibition at 5000 µg/mL (Aspergillus fumigatus [3]) [mm] | zone of inhibition at 1000 µg/mL (Penicillium italicum [4]) [mm] | zone of inhibition at 2500 µg/mL (Penicillium italicum [5]) [mm] | zone of inhibition at 5000 µg/mL (Penicillium italicum [6]) [mm] | zone of inhibition at 1000 µg/mL [7] [mm] | zone of inhibition at 2500 µg/mL [8] [mm] | zone of inhibition at 5000 µg/mL [9] [mm] | zone of inhibition at 1000 µg/mL (Candida albicans [10]) [mm] | zone of inhibition at 2500 µg/mL (Candida albicans [11]) [mm] | zone of inhibition at 5000 µg/mL (Candida albicans [12]) [mm] | zone of inhibition at 1000 µg/mL (Staphylococcus aureus [13]) [mm] | zone of inhibition at 2500 µg/mL (Staphylococcus aureus [14]) [mm] | zone of inhibition at 5000 µg/mL (Staphylococcus aureus [15]) [mm] | zone of inhibition at 1000 µg/mL (Pseudomonas aeruginosa [16]) [mm] | zone of inhibition at 2500 µg/mL (Pseudomonas aeruginosa [17]) [mm] | zone of inhibition at 5000 µg/mL (Pseudomonas aeruginosa [18]) [mm] | zone of inhibition at 1000 µg/mL (Bacillus subtilis [19]) [mm] | zone of inhibition at 2500 µg/mL (Bacillus subtilis [20]) [mm] | also measured
1 | Oc1ccccc1/C=N\n1c(SCCSc2nnc(-c3cccnc3)n2/N=C\c2ccccc2O)nnc1-c1cccnc1 | 0 | 0 | 0 | 0 | 0 | 1 | 0 | 1 | 1 | 0 | 0 | 0 | 0 | 0 | 0 | 0 | 0 | 0 | 0 | 0 | zone of inhibition at 5000 µg/mL (Bacillus subtilis [21]): 1 mm; zone of inhibition at 1000 µg/mL (Escherichia coli [22]): 0 mm; zone of inhibition at 2500 µg/mL (Escherichia coli [23]): 0 mm; zone of inhibition at 5000 µg/mL (Escherichia coli [24]): 0 mm
2 | C1=N\n2c(nnc2-c2cccnc2)SCCCCSc2nnc(-c3cccnc3)n2/N=C\c2ccccc2OCCOCCOCCOc2ccccc2/1 | 0 | 0 | 0 | 0 | 0 | 0 | 0 | 0 | 1 | 0 | 0 | 0 | 0 | 0 | 1 | 0 | 1 | 1 | 0 | 0 | zone of inhibition at 5000 µg/mL (Bacillus subtilis [21]): 0 mm; zone of inhibition at 1000 µg/mL (Escherichia coli [22]): 0 mm; zone of inhibition at 2500 µg/mL (Escherichia coli [23]): 1 mm; zone of inhibition at 5000 µg/mL (Escherichia coli [24]): 1 mm
3 | OC1COc2ccccc2/C=N\n2c(nnc2-c2cccnc2)SCCCSc2nnc(-c3cccnc3)n2/N=C\c2ccccc2OC1 | 0 | 0 | 0 | 0 | 1 | 1 | 0 | 1 | 1 | 0 | 1 | 1 | 0 | 0 | 0 | 0 | 0 | 0 | 1 | 1 | zone of inhibition at 5000 µg/mL (Bacillus subtilis [21]): 6 mm; zone of inhibition at 1000 µg/mL (Escherichia coli [22]): 0 mm; zone of inhibition at 2500 µg/mL (Escherichia coli [23]): 0 mm; zone of inhibition at 5000 µg/mL (Escherichia coli [24]): 0 mm
4 | OC1COc2ccccc2/C=N\n2c(nnc2-c2cccnc2)SCCCCSc2nnc(-c3cccnc3)n2/N=C\c2ccccc2OC1 | 0 | 0 | 0 | 0 | 0 | 0 | 0 | 0 | 0 | 0 | 0 | 0 | 0 | 0 | 1 | 0 | 0 | 0 | 1 | 1 | zone of inhibition at 5000 µg/mL (Bacillus subtilis [21]): 1 mm; zone of inhibition at 1000 µg/mL (Escherichia coli [22]): 0 mm; zone of inhibition at 2500 µg/mL (Escherichia coli [23]): 0 mm; zone of inhibition at 5000 µg/mL (Escherichia coli [24]): 0 mm
5 | OC1COc2ccccc2CNn2c(nnc2-c2cccnc2)SCCCSc2nnc(-c3cccnc3)n2NCc2ccccc2OC1 | 0 | 0 | 0 | 0 | 0 | 0 | 0 | 0 | 0 | 0 | 0 | 0 | 0 | 0 | 0 | 0 | 0 | 0 | 1 | 6 | zone of inhibition at 5000 µg/mL (Bacillus subtilis [21]): 6 mm; zone of inhibition at 1000 µg/mL (Escherichia coli [22]): 0 mm; zone of inhibition at 2500 µg/mL (Escherichia coli [23]): 0 mm; zone of inhibition at 5000 µg/mL (Escherichia coli [24]): 0 mm
6 | O=C(N[C@H](CO)[C@H](O)c1ccc([N+](=O)[O-])cc1)C(Cl)Cl [CHLORAMPHENICOL] | 6 | 10 | 10 | 6 | 10 | 10 | 10 | 10 | 10 | 6 | 6 | 6 | 6 | 6 | 6 | 6 | 10 | 10 | 6 | 10 | zone of inhibition at 5000 µg/mL (Bacillus subtilis [21]): 10 mm; zone of inhibition at 1000 µg/mL (Escherichia coli [22]): 6 mm; zone of inhibition at 2500 µg/mL (Escherichia coli [23]): 6 mm; zone of inhibition at 5000 µg/mL (Escherichia coli [24]): 6 mm
7 | CN(C/C=C/C#CC(C)(C)C)Cc1cccc2ccccc12 [TERBINAFINE] | 6 | 10 | 10 | 6 | 10 | 10 | 10 | 10 | 10 | 6 | 6 | 6 | 6 | 6 | 6 | 6 | 10 | 10 | 6 | 10 | zone of inhibition at 5000 µg/mL (Bacillus subtilis [21]): 10 mm; zone of inhibition at 1000 µg/mL (Escherichia coli [22]): 6 mm; zone of inhibition at 2500 µg/mL (Escherichia coli [23]): 6 mm; zone of inhibition at 5000 µg/mL (Escherichia coli [24]): 6 mm
